Source: PMC10499740 (Advances in Therapy, 2023)

Test: Plasma triptorelin concentration
Type: in vivo, Chinese children
Conditions: human, im, 15 mg, SD
Procedure, shortened: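 Children with CPP (age-limited, ≥20 kg) received 15 mg of the test compound's pamoate salt (delivering 11.25 mg) by intramuscular injection into the upper outer buttock on day 1 and months 3, 6 and 9. Sparse plasma sampling was done pre-dose, 4 h post-injection on day 1, at month 3 (pre-dose) and at month 6. Concentrations were measured by validated LC-MS/MS and reported as means.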

level at 4 h: 47.6 ± 23.9 ng/mL
SMILES: CC(C)C[C@H](NC(=O)[C@@H](Cc1c[nH]c2ccccc12)NC(=O)[C@H](Cc1ccc(O)cc1)NC(=O)[C@H](CO)NC(=O)[C@H](Cc1c[nH]c2ccccc12)NC(=O)[C@H](Cc1c[nH]cn1)NC(=O)[C@@H]1CCC(=O)N1)C(=O)N[C@@H](CCCNC(=N)N)C(=O)N1CCC[C@H]1C(=O)NCC(N)=O [triptorelin]
